Measurements from different studies.
Target: Protein kinase C iota type (PRKCI, Homo sapiens, UniProt P41743)
Sequence (P41743 1-596, as in one of the studies): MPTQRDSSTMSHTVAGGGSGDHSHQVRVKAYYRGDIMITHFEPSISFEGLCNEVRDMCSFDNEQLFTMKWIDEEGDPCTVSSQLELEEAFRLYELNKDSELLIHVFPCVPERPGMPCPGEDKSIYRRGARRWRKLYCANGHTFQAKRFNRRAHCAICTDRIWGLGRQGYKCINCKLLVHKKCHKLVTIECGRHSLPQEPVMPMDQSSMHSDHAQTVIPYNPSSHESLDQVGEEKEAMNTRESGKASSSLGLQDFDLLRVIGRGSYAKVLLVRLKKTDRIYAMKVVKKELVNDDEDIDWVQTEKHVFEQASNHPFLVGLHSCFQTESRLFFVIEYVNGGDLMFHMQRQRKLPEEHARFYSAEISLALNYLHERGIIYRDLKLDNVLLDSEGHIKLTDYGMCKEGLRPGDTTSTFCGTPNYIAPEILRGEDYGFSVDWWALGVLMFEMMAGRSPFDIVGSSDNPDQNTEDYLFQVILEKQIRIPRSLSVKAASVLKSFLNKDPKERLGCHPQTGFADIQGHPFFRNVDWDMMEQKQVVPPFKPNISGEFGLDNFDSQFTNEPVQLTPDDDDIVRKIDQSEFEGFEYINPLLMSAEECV

SMILES	read-out	action	method	tested at	measurement	result
Cc1ccc(Nc2nccc(N(C)c3ccc4c(C)n(C)nc4c3)n2)cc1S(N)(=O)=O	enzyme activity			0.5 µM	remaining activity	96.1%
CCN(CC)CCNC(=O)c1c(C)[nH]c(/C=C2\C(=O)Nc3ccc(F)cc32)c1C	enzyme activity	inhibitor		0.3 µM	inhibition	3%
CCC(=O)N[C@@H]1CC[C@H](C(=O)N(C)c2ccc(-c3nc4ccccc4o3)cc2)C1	cell-free assay		competition with immobilised ligand	1 µM	remaining binding	84%
Cc1sc(C(=O)NC2COC2)cc1-n1cc(NC(=O)Nc2c(F)cccc2Cl)cn1	enzyme activity	inhibitor		10 µM	remaining activity	90.8%
CNC(=O)c1cc(Oc2ccc(NC(=O)Nc3ccc(Cl)c(C(F)(F)F)c3)cc2)ccn1	enzyme activity	inhibitor		10 µM	inhibition	9%
CC(C)c1ccc(NC(=O)c2cccs2)c(-c2nc3ccccc3[nH]c2=O)c1	enzyme activity	inhibitor		1 µM	activity vs control	94%
Cc1ccc(C(=O)Nc2ccc(CN3CCN(C)CC3)c(C(F)(F)F)c2)cc1C#Cc1cnc2cccnn12	enzyme activity			23.5 nM	remaining activity	85%
CN1CC(Oc2cnc(C#N)cc2-c2ccn3nc(NC(=O)C4CC4)cc3c2)C1	enzyme activity	inhibitor		1 µM	inhibition	-8%
CC(C)(C)c1nc2c(s1)c1nc(N)ncc1c1ccc(NS(=O)(=O)c3c(F)cccc3F)c(F)c12	enzyme activity	inhibitor	radiometric	1 µM	remaining activity	91%
Cc1ccc(-n2nc(C(C)(C)C)cc2NC(=O)Nc2ccc(OCCN3CCOCC3)c3ccccc23)cc1	enzyme activity	inhibitor		10 µM	inhibition	3%
CN(C)C1CCN(CC#Cc2nn(C3CCCC3)c3nc(NCc4ccccc4)ncc23)C1 (stereo not drawn)	enzyme activity	inhibitor	FRET	0.1 µM	inhibition	9%
COc1cccc(CNC(=O)c2nc3scc(COCc4ccc(C(=O)O)cc4)c3c(=O)[nH]2)c1	cell-free assay		competition with immobilised ligand	1 µM	remaining binding	100%
O=C(Nc1cnn(-c2csc(C(=O)NC3COC3)c2)c1)Nc1ccccc1Cl	enzyme activity	inhibitor		5 µM	remaining activity	95.5%
CNCc1ccc(-c2cc(-c3nc(-c4ccc(S(=O)(=O)C(C)C)cc4)cnc3N)on2)cc1	enzyme activity	inhibitor		0.4 µM	inhibition	0%
COc1cc2ncnc(Nc3ccc(Oc4ccccc4)cc3C)c2cc1OC	enzyme activity	inhibitor		1 µM	inhibition	3%
CO[C@@H](C)c1c(Nc2ccc([C@H](N(C)C(=O)C3CCS(=O)(=O)CC3)C(F)(F)F)cc2)cnc2cc(Cl)nn12	cell-free assay		competition with immobilised ligand	1 µM	remaining binding	72%
COc1cccc2c(NCc3ccccc3)nc(-n3c(N)nc4ccccc43)nc12	target engagement in cells	inhibitor	chemoproteomics	20 mM	inhibition	-13.3%
COc1ccc2cc(OCC3(C(=O)O)CN(C(=O)c4ccc(F)cc4)C3)ccc2c1	cell-free assay		competition with immobilised ligand	1 µM	remaining binding	100%
Nc1ncnc2occ(-c3ccc(NC(=O)Nc4cc(C(F)(F)F)ccc4F)cc3)c12	cell-free assay			20 µM	remaining signal	6.8%
Cn1nc(C(=O)NCc2ccc(C(=O)O)cc2)cc1-c1ccc2[nH]ccc2c1	cell-free assay		competition with immobilised ligand	0.1 µM	remaining binding	80%
O=C1NC(=O)c2cc(Nc3ccc(F)cc3)c(Nc3ccc(F)cc3)cc21	cell-free assay			0.5 µM	remaining signal	89%
CC(C)(O)c1cncc(-c2nc3ccc(F)cc3n2C2CC2)c1	cell-free assay		competition with immobilised ligand	1 µM	remaining binding	89%
COc1cc(Cl)c(C(=O)N[C@@H](CN[C@H]2CC[C@@H](N)CC2)Cc2ccc(C#N)cc2)cc1-c1ccc(CN[C@H](C)c2ccc(C)cc2)o1	enzyme activity	inhibitor		1 µM	remaining activity	96%
Nc1c(C(=O)NCc2ccc(C(=O)NCCCC3CCCCC3)cc2)cnn1-c1ccccc1	cell-free assay		competition with immobilised ligand	0.1 µM	remaining binding	97%
Cc1cc(NC(=O)c2cccc3cc(-c4cccc5[nH]nc(N)c45)ccc23)ccc1F	enzyme activity	inhibitor		0.1 µM	activity vs control	98%
COc1cc(-c2cn(C3CCc4c(F)cccc4N(CC(F)(F)F)C3=O)nn2)ccc1-n1cnc(C)c1 (stereo not drawn)	cell-free assay		competition with immobilised ligand	1 µM	remaining binding	100%
CC/C(=N\NC(=O)NCc1cccc(O)c1)c1ccc(O)c(C)c1O	enzyme activity	inhibitor		0.1 µM	inhibition	15.8%
